Data as given in ChEMBL document CHEMBL1124639, “Synthesis and in vitro pharmacology of arpromidine and related phenyl(pyridylalkyl)guanidines, a potential new class of positive inotropic drugs” (J Med Chem, 1989).
The source made the active and inactive calls. The calls are words filed in the database; no cut-off is given here.

Columns and labels:
[1] = biological target: Histamine H2 receptor (Cavia porcellus) (UniProt P47747); assay: Histamine H2 receptor agonistic activity (as a measure of agonism) at the isolated right atrium of guinea pig, activity relative to histamine.; format: functional, tissue-based; settings: Cardiac atrium
Sequence of Histamine H2 receptor (Cavia porcellus) (P47747 whole entry): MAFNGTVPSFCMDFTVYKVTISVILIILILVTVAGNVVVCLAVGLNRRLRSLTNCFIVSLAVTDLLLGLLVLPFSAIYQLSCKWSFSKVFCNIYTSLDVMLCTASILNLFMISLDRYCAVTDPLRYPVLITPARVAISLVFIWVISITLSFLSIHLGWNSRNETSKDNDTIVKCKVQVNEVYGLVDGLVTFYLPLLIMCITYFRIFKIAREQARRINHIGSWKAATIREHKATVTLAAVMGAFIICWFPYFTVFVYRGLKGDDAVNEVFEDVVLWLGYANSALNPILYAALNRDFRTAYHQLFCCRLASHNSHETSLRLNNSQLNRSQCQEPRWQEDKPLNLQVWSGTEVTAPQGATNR
Procedure, shortened: (§1)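 Spontaneously beating isolated guinea pig right atrium with a positive chronotropic read-out. Cumulative concentration-response curves were run against histamine dihydrochloride as the standard. Incubation after each concentration was usually 25 min, adjusted until equilibrium. H2 selectivity was checked with cimetidine (10 µM and 1 µM) and metoprolol (1 µM). Potency relative to histamine = 1 was calculated from mean pD2 values.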

[2] = biological target: Histamine H2 receptor (Cavia porcellus) (UniProt P47747); assay: Intrinsic activity (as a measure of agonism) on electrically stimulated papillary muscle of guinea pig; format: functional, tissue-based; settings: Muscle tissue
Procedure, shortened: (§2)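 Isolated right-ventricular papillary muscle from guinea pig, electrically paced at 1 Hz with 1 ms pulses, in Krebs-Henseleit solution gassed with O2/CO2 95:5 at 32.5 °C. Compounds were tested as hydrohalide salts. Cumulative concentration-response curves of contractile force were run against histamine as the standard agonist. […] relative potency were taken from pD2, with histamine maximum = 1.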

[3] = biological target: Histamine H2 receptor (Cavia porcellus) (UniProt P47747); assay: Potency relative to histamine calculated from mean pD2 value in guinea pig right atrium.; format: functional, tissue-based; settings: Cardiac atrium; procedure, shortened: as §1
[4] = biological target: Histamine H2 receptor (Cavia porcellus) (UniProt P47747); assay: Histamine H2 receptor agonism relative to histamine on isolated guinea pig right atrium; format: functional, tissue-based; settings: Cardiac atrium; procedure, shortened: as §1
[5] = biological target: Histamine H2 receptor (Cavia porcellus) (UniProt P47747); assay: Agonistic activity relative to histamine on electrically stimulated papillary muscle of guinea pig; format: functional, tissue-based; settings: Muscle tissue; procedure, shortened: as §2
Histamine H1 receptor [6] = biological target: T1, Histamine H1 receptor (Cavia porcellus, UniProt P31389); assay: Antagonist activity at histamine H1 receptor against histamine in isolated ileum of guinea pig.; format: functional, tissue-based; settings: read-out: pA2 (converted)
T1 sequence (P31389 whole entry): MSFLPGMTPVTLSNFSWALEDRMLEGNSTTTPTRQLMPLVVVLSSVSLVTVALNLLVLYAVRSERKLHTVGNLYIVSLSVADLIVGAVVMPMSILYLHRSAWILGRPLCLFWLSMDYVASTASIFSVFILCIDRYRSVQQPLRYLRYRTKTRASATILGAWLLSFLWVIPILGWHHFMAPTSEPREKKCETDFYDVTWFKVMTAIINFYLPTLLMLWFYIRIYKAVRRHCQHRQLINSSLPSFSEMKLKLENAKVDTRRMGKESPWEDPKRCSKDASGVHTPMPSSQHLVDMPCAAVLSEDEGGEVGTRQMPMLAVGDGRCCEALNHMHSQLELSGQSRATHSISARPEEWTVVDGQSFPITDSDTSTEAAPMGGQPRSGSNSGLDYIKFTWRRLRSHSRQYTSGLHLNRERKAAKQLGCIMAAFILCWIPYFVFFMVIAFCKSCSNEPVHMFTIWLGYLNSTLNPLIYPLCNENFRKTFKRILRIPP
Procedure, shortened: (§3)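 Isolated guinea pig ileum contracted by histamine, with histamine dihydrochloride as the standard agonist in cumulative dose-response curves. pA2 was derived. For compounds that depressed the histamine maximum at 10 µM, -log KB was taken at 3 µM antagonist from log(DR-1) = log[ant.] - log KB.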

[7] = biological target: Histamine H2 receptor (Cavia porcellus) (UniProt P47747); assay: H2 receptor agonistic activity in isolated right atrium of guinea pig compared to histamine; format: functional, tissue-based; settings: Cardiac atrium; procedure, shortened: as §1
[8] = biological target: Histamine H2 receptor (Cavia porcellus) (UniProt P47747); assay: Intrinsic activity at H2 receptor in electrically stimulated guinea pig papillary muscle; format: functional, tissue-based; procedure, shortened: as §2
[9] = biological target: Histamine H2 receptor (Cavia porcellus) (UniProt P47747); assay: Potency at H2 receptor compared to histamine from mean pD2 value in right atrium of guinea pig; format: functional, tissue-based; settings: Cardiac atrium; procedure, shortened: as §1
[10] = biological target: Histamine H2 receptor (Cavia porcellus) (UniProt P47747); assay: Agonist activity at H2 receptor relative to histamine on electrically stimulated papillary muscle of guinea pig; format: functional, tissue-based; procedure, shortened: as §2
[11] = biological target: Histamine H2 receptor (Cavia porcellus) (UniProt P47747); assay: H2 receptor agonist activity relative to histamine on isolated right atrium of guinea pig; format: functional, tissue-based; settings: Cardiac atrium; procedure, shortened: as §1
Cavia porcellus [12] = organism: Cavia porcellus; assay: Increase in heart rate with maximal inotropic response in isolated perfused guinea pig heart; format: functional; set-up: unit not given beside the values
Procedure, shortened: (§4)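 Langendorff-perfused isolated guinea pig heart. Compounds were given as a bolus injected into the perfusion stream, with impromidine as reference. Net increases in LV dp/dtmax, heart rate and coronary flow were expressed against impromidine = 100% in a control group (n = 6 each). Relative potency was taken from molar ED50 ratios versus impromidine = 100%.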

Cavia porcellus [13] = organism: Cavia porcellus; assay: Chronotropic effect assessed from maximal increase in delta LV (dp/dtmax) in isolated perfused guinea pig heart; format: functional; settings: in the assay text read “Inotropic effect” for “Chronotropic effect”; procedure, shortened: as §4
Cavia porcellus [14] = organism: Cavia porcellus; assay: Increase in coronary flow with maximal inotropic response in isolated perfused guinea pig heart; format: functional; set-up: unit not given beside the values; procedure, shortened: as §4
Cavia porcellus [15] = organism: Cavia porcellus; assay: Relative potency with impromidine (100%) in isolated perfused guinea pig heart; format: functional; procedure, shortened: as §4
[16] = biological target: Histamine H2 receptor (Cavia porcellus) (UniProt P47747); assay: Compound was tested for histamine H2 receptor agonistic activity of compound relative to histamine on isolated right atrium of guinea pig;NA means inactive as agonist at </=10 uM.; format: functional, tissue-based; settings: Cardiac atrium; procedure, shortened: as §1
Histamine H1 receptor [17] = biological target: T1, Histamine H1 receptor; assay: Antagonist activity at histamine H1 receptor against histamine in isolated ileum of guinea pig; format: functional, tissue-based; settings: read-out: pA2 (converted); procedure, shortened: as §3

Intrinsic activity [1] | Intrinsic activity [2] | Relative potency [3] | pD2 [4] | pD2 [5] | Kb (Histamine H1 receptor [6]) | Compound | other results
1 | 0.6 | 28.8 | 7.46 | 6.03 | 195 nM | N=C(NCCCc1c[nH]cn1)NCCC(c1ccccc1)c1ccc(Cl)c(Cl)c1 (stereo not drawn) | –
1 | 0.5 | 75.9 | 7.88 | 7.79 | 158 nM | N=C(NCCCc1c[nH]cn1)NCCC(c1cccc(F)c1)c1ccccn1 (stereo not drawn) | –
0.9 | – | 26.3 | 7.42 | – | 115 nM | N/C(=N\CCC(O)(c1ccc(F)cc1)c1ccccn1)NCCCc1c[nH]cn1 (stereo not drawn) | –
1 | 0.7 | 26.9 | 7.43 | 7.44 | 525 nM | N=C(NCCCc1c[nH]cn1)NCCC(c1cccc(C(F)(F)F)c1)c1ccccn1 (stereo not drawn) | –
0.9 | – | 24 | 7.38 | – | 851 nM | N/C(=N\CCC(c1cccc(N)c1)c1ccccn1)NCCCc1c[nH]cn1 (stereo not drawn) | –
– | – | – | – | – | 229 nM | N=C(N)NCCC(c1ccc(F)cc1)c1ccccn1 (stereo not drawn) | Intrinsic activity [16]: inactive
0.8 | – | 0.25 | 5.4 | – | 1100 nM | CN(CCC(c1ccc(F)cc1)c1ccccn1)C(=N)NCCCc1c[nH]cn1 (stereo not drawn) | –
1 | 0.8 | 123 | 8.09 | 7.91 | – | N=C(NCCCc1c[nH]cn1)NCCC(c1ccc(F)cc1)c1cccnc1 (stereo not drawn) | –
0.9 | – | 7.4 | 6.87 | – | 46.8 nM | N=C(NCCCc1c[nH]cn1)NCCCC(c1ccc(F)cc1)c1ccccn1 (stereo not drawn) | –
1 | 0.8 | 155 | 8.19 | 7.54 | 79.4 nM | N=C(NCCCc1c[nH]cn1)NCCC(c1ccc(Cl)c(Cl)c1)c1ccccn1 (stereo not drawn) | Delta heart rate (Cavia porcellus [12]): 62; Delta LV (Cavia porcellus [13]): 121; Delta coronary flow (Cavia porcellus [14]): 128; Relative potency (Cavia porcellus [15]): 221
1 | – | 28.8 | 7.46 | – | 437 nM | N=C(NCCCc1c[nH]cn1)NCCC(c1ccccn1)c1ccccc1F (stereo not drawn) | –
1 | – | 4.3 | 6.63 | – | – | N/C(=N\CCC(c1ccc(O)cc1)c1ccccn1)NCCCc1c[nH]cn1 (stereo not drawn) | Kb (Histamine H1 receptor [17]): 661 nM
1 | – | 2.2 | 6.35 | – | 3310 nM | N=C(NCCCc1c[nH]cn1)NCC(c1ccccc1)c1ccccn1 (stereo not drawn) | –
1 | 0.8 | 112 | 8.05 | 7.91 | 275 nM | N=C(NCCCc1c[nH]cn1)NCCC(c1cc(F)cc(F)c1)c1ccccn1 (stereo not drawn) | Delta heart rate (Cavia porcellus [12]): 79; Delta LV (Cavia porcellus [13]): 129; Delta coronary flow (Cavia porcellus [14]): 182; Relative potency (Cavia porcellus [15]): 244
1 | – | 4.1 | 6.61 | – | – | N=C(NCCCc1c[nH]cn1)NCCCC(c1ccccc1)c1ccccn1 (stereo not drawn) | –
1 | 0.8 | 102 | 8.01 | 7.94 | – | N=C(NCCCc1c[nH]cn1)NCCC(c1ccc(F)cc1)c1ccccn1 (stereo not drawn) [ARPROMIDINE] | Delta heart rate (Cavia porcellus [12]): 57; Delta LV (Cavia porcellus [13]): 97; Delta coronary flow (Cavia porcellus [14]): 143; Relative potency (Cavia porcellus [15]): 146

Continued, molecule first:

Compound | Intrinsic activity [1] | Intrinsic activity [2] | Relative potency [3] | pD2 [4] | pD2 [5] | Kb (Histamine H1 receptor [6]) | other results
N=C(NCCCc1c[nH]cn1)NCCC(c1ccccc1)c1ccc(Cl)cc1 (stereo not drawn) | – | – | – | – | – | 97.7 nM | Intrinsic activity [7]: 1; Intrinsic activity [8]: 0.8; Relative potency [9]: 13.2; pD2 [10]: 5.83; pD2 [11]: 7.12
N=C(NCCCc1c[nH]cn1)NCCC(c1ccccn1)c1cccs1 (stereo not drawn) | 1 | – | 14.5 | 7.16 | – | 45.7 nM | –
N=C(NCCCc1c[nH]cn1)NCCC(c1ccccn1)c1ccc(Cl)cc1Cl (stereo not drawn) | 0.9 | – | 52.5 | 7.72 | – | 288 nM | –
COc1ccc(C(CC/N=C(\N)NCCCc2c[nH]cn2)c2ccccn2)cc1 (stereo not drawn) | 1 | 0.5 | 27.5 | 7.44 | 7 | 269 nM | –
NC(=NCCC(c1ccc(F)cc1)c1ccccn1)NCCCc1cnc[nH]1 (stereo not drawn) [ARPROMIDINE] | – | – | – | – | – | 22.4 nM | –
Cc1[nH]cnc1CSCCNC(=N)NCCCc1c[nH]cn1 [IMPROMIDINE] | – | – | – | – | – | – | Delta heart rate (Cavia porcellus [12]): 100; Delta LV (Cavia porcellus [13]): 100; Delta coronary flow (Cavia porcellus [14]): 100; Relative potency (Cavia porcellus [15]): 100
N=C(NCCCc1c[nH]cn1)NCCC(c1ccc(C(F)(F)F)cc1)c1ccccn1 (stereo not drawn) | 0.9 | 0.9 | 57.5 | 7.76 | 7.23 | 282 nM | –
N=C(NC/C=C(\c1ccc(F)cc1)c1ccccn1)NCCCc1c[nH]cn1 | 1 | – | 29.5 | 7.47 | – | 347 nM | –
N/C(=N\CCC(c1cccc([N+](=O)[O-])c1)c1ccccn1)NCCCc1c[nH]cn1 (stereo not drawn) | 0.9 | – | 8.1 | 6.91 | – | 1700 nM | –
N=C(NCCCc1c[nH]cn1)NCCSC(c1ccccc1)c1ccccn1 (stereo not drawn) | 1 | – | 4 | 6.6 | – | – | –
Cc1ccc(C(CC/N=C(\N)NCCCc2c[nH]cn2)c2ccccn2)cc1 (stereo not drawn) | 1 | 1 | 51.3 | 7.71 | 7.15 | 148 nM | Delta heart rate (Cavia porcellus [12]): 77; Delta LV (Cavia porcellus [13]): 96; Delta coronary flow (Cavia porcellus [14]): 59; Relative potency (Cavia porcellus [15]): 138
N=C(NCCCc1c[nH]cn1)NCCC(c1ccccn1)c1ccccn1 | 1 | – | 7.9 | 6.9 | – | 389 nM | –
N=C(NCCCc1c[nH]cn1)NCCC(c1ccccn1)c1ccccc1Cl (stereo not drawn) | – | – | – | – | – | 513 nM | Intrinsic activity [7]: 0.9; Relative potency [9]: 22.4; pD2 [11]: 7.35
N=C(NCCCc1c[nH]cn1)NCCC(c1cccc(Cl)c1)c1ccccn1 (stereo not drawn) | 1 | 0.6 | 87.1 | 7.94 | 7.71 | – | Delta heart rate (Cavia porcellus [12]): 96; Delta LV (Cavia porcellus [13]): 103; Delta coronary flow (Cavia porcellus [14]): 79; Relative potency (Cavia porcellus [15]): 199
N=C(NCCCc1c[nH]cn1)NCCC(Cc1ccccc1)c1ccc(F)cc1 (stereo not drawn) | 0.8 | – | 1.5 | 6.17 | – | 141 nM | –
N=C(NCCCc1c[nH]cn1)NCCC(c1ccncc1)c1ccc(F)cc1 (stereo not drawn) | – | – | – | – | – | 37.2 nM | Intrinsic activity [7]: 1; Intrinsic activity [8]: 0.9; Relative potency [9]: 42.7; pD2 [10]: 7.28; pD2 [11]: 7.63
N=C(NCCCc1c[nH]cn1)NCCC(c1ccc(Br)cc1)c1ccccn1 (stereo not drawn) | 1 | 0.4 | 30.2 | 7.48 | 6.97 | 120 nM | Delta heart rate (Cavia porcellus [12]): 101; Delta LV (Cavia porcellus [13]): 93; Delta coronary flow (Cavia porcellus [14]): 155; Relative potency (Cavia porcellus [15]): 61
N=C(NCCCc1c[nH]cn1)NCCC(c1ccccc1)c1ccc(F)cc1 (stereo not drawn) | 1 | 0.7 | 53.7 | 7.73 | 7.45 | 34.7 nM | –
N=C(NCCCc1c[nH]cn1)NCCC(c1ccc(Cl)cc1)c1ccccn1 (stereo not drawn) | 1 | 0.8 | 69.2 | 7.84 | 7.39 | 77.6 nM | Delta heart rate (Cavia porcellus [12]): 62; Delta LV (Cavia porcellus [13]): 91; Delta coronary flow (Cavia porcellus [14]): 103; Relative potency (Cavia porcellus [15]): 90
N=C(NCCCc1c[nH]cn1)NCCC(c1ccc(F)c(F)c1)c1ccccn1 (stereo not drawn) | – | – | – | – | – | – | Delta heart rate (Cavia porcellus [12]): 85; Delta LV (Cavia porcellus [13]): 123; Delta coronary flow (Cavia porcellus [14]): 108; Relative potency (Cavia porcellus [15]): 240; Intrinsic activity [7]: 1; Intrinsic activity [8]: 0.8; Relative potency [9]: 132; pD2 [10]: 7.9; pD2 [11]: 8.12
N=C(NCCCc1c[nH]cn1)NCCC(c1cc(Cl)cc(Cl)c1)c1ccccn1 (stereo not drawn) | 1 | – | 23.4 | 7.37 | – | 43.7 nM | –
